Reference: ChEMBL document CHEMBL3808365, “Potent and Selective CK2 Kinase Inhibitors with Effects on Wnt Pathway Signaling in Vivo” (ACS Med Chem Lett, 2016)

Tests used:
[1] = Aqueous solubility of the compound in phosphate buffer at pH 7.4 incubated for 24 hrs by LC/MS/MS method; type: physicochemical
[2] = Intrinsic clearance in human liver microsomes; type: ADME; conditions: read-out: CLH
[3] = Intrinsic clearance in rat hepatocyte assessed per 10^6 cells; type: ADME, cell-based; conditions: hepatocytes, read-out: CLH
[4] = target: Voltage-gated inwardly rectifying potassium channel KCNH2 (Homo sapiens, UniProt Q12809); assay: Inhibition of human ERG expressed in CHO cells by patch clamp assay; type: cell-based
[5] = target: T1, Casein kinase II subunit alpha (Homo sapiens, UniProt P68400); assay: Binding affinity to His-tagged recombinant human CK2alpha (6 to 335 residues) after 50 to 116.7 mins by surface plasmon resonance assay
[6] = Antiproliferative activity against human […] cells after 72 hrs by alamar blue assay; type: functional; conditions: HCT-116, 72 h
[7] = Antiproliferative activity against human DLD1 cells after 72 hrs by alamar blue assay; type: functional; conditions: DLD-1, 72 h
[8] = Antiproliferative activity against human SW620 cells after 72 hrs by alamar blue assay; type: functional; conditions: SW-620, 72 h
Rattus norvegicus = assay: AUC in rat at 10 mg/kg, po; type: ADME, organism-based; conditions: in vivo
[9] = Fraction unbound in human plasma at 10 uM by equilibrium dialysis method; type: ADME, cell-free
Hepatocyte = assay: Drug metabolism in rat hepatocytes assessed as oxidative demethylated metabolite formation; type: ADME, cell-based
Liver microsome [10] = assay: Drug metabolism in rat liver microsomes in presence of ABT; type: ADME
Summary of the method: (§1)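 Metabolite formation studied in rat and human liver microsome incubations with ABT present, to probe oxidative clearance.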

Liver microsome [11] = assay: Drug metabolism in human liver microsomes in presence of ABT; type: ADME; summary of the method: as §1
[12] = Inhibition of CK2 in mouse L-Wnt3a cells assessed as suppression of Wnt3a-mediated L S/L Super TOPFlash reporter gene transcription after 24 hrs; conditions: L Wnt-3A
[13] = target: T1, Casein kinase II subunit alpha; assay: Inhibition of full length N-terminal 6xHis-tagged recombinant human CK2alpha expressed in fall armyworm Sf21 cells using BODIPY-FL-RRRDDDSDDD-CONH2 as substrate after 90 mins by mobility shift assay
Casein kinase II = Casein kinase II (Homo sapiens, UniProt P19784+P67870+P68400); assay: Inhibition of CK2 in human DLD1 HA-myr-AKT1 cells assessed as suppression of AKTser129 phosphorylation after 3 to 24 hrs by Western blot analysis
Sequence of Casein kinase II (P67870 whole entry): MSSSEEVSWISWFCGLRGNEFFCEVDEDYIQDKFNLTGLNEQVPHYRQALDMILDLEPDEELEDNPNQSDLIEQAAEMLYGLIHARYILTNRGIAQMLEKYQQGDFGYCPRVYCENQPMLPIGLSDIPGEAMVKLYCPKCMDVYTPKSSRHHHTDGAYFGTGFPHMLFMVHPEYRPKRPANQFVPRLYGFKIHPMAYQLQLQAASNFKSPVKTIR
Sequence of Casein kinase II (P68400 whole entry): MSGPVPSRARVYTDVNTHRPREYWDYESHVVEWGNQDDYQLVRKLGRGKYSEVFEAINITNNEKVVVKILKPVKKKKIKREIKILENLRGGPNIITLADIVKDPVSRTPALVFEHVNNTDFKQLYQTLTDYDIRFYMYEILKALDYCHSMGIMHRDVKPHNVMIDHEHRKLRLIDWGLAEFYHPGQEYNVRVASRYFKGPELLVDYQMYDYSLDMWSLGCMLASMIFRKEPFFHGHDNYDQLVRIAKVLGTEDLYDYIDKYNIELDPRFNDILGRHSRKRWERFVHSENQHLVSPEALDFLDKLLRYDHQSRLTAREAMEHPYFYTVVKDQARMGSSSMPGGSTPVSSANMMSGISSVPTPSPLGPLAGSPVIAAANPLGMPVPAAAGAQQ
Sequence of Casein kinase II (P19784 whole entry): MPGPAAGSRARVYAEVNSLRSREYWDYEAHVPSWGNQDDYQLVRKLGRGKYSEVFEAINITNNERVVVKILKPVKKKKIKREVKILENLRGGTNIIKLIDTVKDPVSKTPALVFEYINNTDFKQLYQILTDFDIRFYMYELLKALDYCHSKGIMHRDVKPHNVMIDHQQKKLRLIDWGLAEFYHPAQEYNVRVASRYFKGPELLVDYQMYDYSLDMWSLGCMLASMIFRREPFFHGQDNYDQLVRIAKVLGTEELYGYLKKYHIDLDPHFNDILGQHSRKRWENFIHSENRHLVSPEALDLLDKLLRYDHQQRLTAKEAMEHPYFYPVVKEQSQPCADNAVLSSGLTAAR

T1 sequence (P68400 whole entry, the tested form may be a part): as the sequence (P68400 whole entry) above
Sequence of Voltage-gated inwardly rectifying potassium channel KCNH2 (Q12809 whole entry, the tested form may be a part): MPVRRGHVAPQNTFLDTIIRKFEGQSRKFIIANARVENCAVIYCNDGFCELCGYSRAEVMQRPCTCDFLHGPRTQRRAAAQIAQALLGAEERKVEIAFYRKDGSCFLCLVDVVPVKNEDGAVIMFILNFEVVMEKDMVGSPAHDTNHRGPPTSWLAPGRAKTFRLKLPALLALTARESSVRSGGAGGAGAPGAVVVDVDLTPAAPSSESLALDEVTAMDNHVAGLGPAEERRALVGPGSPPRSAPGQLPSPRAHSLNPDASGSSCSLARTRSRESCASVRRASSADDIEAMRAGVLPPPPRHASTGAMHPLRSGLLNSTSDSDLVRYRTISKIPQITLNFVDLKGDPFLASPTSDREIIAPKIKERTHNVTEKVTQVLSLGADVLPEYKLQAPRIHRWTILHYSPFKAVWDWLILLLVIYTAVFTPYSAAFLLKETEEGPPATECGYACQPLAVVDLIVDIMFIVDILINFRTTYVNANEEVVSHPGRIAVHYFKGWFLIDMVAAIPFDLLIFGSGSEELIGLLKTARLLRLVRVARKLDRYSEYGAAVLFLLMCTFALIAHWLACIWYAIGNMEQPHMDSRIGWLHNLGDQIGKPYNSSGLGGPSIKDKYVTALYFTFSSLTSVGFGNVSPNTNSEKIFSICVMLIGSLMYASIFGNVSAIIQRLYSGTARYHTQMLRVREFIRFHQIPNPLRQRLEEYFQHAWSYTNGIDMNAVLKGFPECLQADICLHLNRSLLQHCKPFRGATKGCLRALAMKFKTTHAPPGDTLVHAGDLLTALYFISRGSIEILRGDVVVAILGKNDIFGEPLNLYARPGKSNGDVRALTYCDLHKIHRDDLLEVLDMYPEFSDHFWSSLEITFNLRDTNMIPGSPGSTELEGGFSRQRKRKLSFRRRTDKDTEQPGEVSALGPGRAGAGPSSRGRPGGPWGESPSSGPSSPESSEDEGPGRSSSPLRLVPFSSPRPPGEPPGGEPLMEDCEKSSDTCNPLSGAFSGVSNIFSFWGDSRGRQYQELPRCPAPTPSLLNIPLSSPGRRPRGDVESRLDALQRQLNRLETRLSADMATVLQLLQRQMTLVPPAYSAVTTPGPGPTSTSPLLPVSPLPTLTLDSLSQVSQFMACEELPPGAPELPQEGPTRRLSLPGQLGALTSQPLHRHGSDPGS

In the case of `CC(=O)Nc1cc(Nc2cc(NC3CC3)n3ncc(C#N)c3n2)ccc1N(C)CCN(C)C`, the solubility at 24 h [1] is reported as > 1000 µM, the microsomal CLint [2] is reported as 9 µL/min/mg and the hepatocyte CLint [3] is reported as 32 µL/min/1e6 cells. For the same molecule, the IC50 [4] was 4000 nM, the Kd [5] was 0.0482 nM and the GI50 [6] was 30 nM. It also gave a GI50 [7] of 80 nM, a GI50 [8] of 30 nM and an AUC (Rattus norvegicus) of 0.36 µM·h. The fraction unbound at 10 µM [9] was 0.26, the Drug metabolism (Hepatocyte) was “metabolite_detected” and the Drug metabolism (Liver microsome [10]) was “metabolite_notdetected”. The Drug metabolism (Liver microsome [11]) was “metabolite_notdetected”, the IC50 [12] was 75 nM and the IC50 [13] was < 3 nM. The IC50 (Casein kinase II) was 1 nM.
